# Bioassay records: PubChem BioAssay, Johns Hopkins Ion Channel Center
# Shown are actives, neighbours in structure and some others; about 3.8% of the full set was active somewhere.
# Kir21 block: inhibitors of mouse Kir2.1 inward-rectifier potassium channel. P35561. HEK293-Kir2.1, FluxOR thallium flux fluorescence; hits give low values. B-score at 10 µM. hit rate 0.85% among 310,000. AID 1672;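 active = fluorescence ratio B-score at or below minus 3 SD of library scores, with starting-brightness B-score within 2 SD, cut at about -4.2 in these data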;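 note: channel flux triggered by added potassium and thallium sulfate stimulus; B-score of peak minus minimum fluorescence over baseline after thallium stimulus; more negative B-score means stronger Kir2.1 block with less thallium influx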
# hERG rescue: compounds protecting human hERG from proarrhythmic drug block; CHO-hERG, FluxOR thallium flux, dofetilide IC70 present; Q12809; activation (rescue from dofetilide block), less the hit threshold, % at 10 µM; hit rate 0.51% among 310,000;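 active = activation above the mean of controls blocked by dofetilide plus 5 SD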;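 note: thallium influx through hERG after potassium depolarization seen as dye fluorescence rise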
# KCNQ1 block: blocks the human KCNQ1 potassium channel; P51787; CHO-K1 KCNQ1, FluxOR thallium flux fluorescence; hits give high values; B-score at 10 µM; hit rate 1.3% among 310,000;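 active = compounds whose thallium flux B-score, printed positive for inhibition, exceeds three library SD while starting fluorescence stays within three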;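 note: channel opened by potassium depolarization with thallium stimulus after 20 min compound exposure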
# KCNK9 block: human KCNK9 channel inhibition | Q9NPC2 | HEK293 KCNK9, FluxOR thallium flux fluorescence; hits give low values | B-score at 10 µM | hit rate 1.2% among 310,000 | AID 488922;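 active = ratio B-score over 3 SD below the library mean, with starting fluorescence within 5 SD of its mean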;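 note: negative B-score means less thallium flux so channel inhibition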
# Target sequence (Q9NPC2 whole entry, looked up): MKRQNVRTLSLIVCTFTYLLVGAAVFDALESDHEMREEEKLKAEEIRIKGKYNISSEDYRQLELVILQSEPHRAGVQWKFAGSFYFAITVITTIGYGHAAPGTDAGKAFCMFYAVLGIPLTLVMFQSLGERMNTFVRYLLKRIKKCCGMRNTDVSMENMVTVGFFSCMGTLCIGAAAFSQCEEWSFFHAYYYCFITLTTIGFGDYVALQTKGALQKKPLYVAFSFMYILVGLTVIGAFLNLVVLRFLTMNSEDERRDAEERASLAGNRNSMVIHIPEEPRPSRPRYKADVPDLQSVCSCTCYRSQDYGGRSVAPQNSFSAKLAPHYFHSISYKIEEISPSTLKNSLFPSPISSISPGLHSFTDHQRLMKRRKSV
# KCNK3 block: human KCNK3 channel inhibition, primary screen; AID 602410; B-score at 10 µM; hit rate 0.84% among 340,000; O14649; CHO-KCNK3 thallium flux, FluxOR fluorescence; hits give low values;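 active = B-score under library mean minus 4 SD, starting fluorescence ratio at most library mean plus 5 SD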;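 note: more negative B-score means stronger inhibition of thallium flux through KCNK3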
# KCNQ1 act: potentiates or activates the human KCNQ1 potassium channel. P51787. CHO-K1 KCNQ1, thallium flux FluxOR fluorescence; hits give high values. B-score at 10 µM. hit rate 0.35% among 310,000. AID 2648;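 active = fluorescence ratio B-score, a plate-corrected score, at least three library SD, with initial intensity B-score within 5 SD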
#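 assay system = CHO-K1 cells stably expressing KCNQ1 | medium = assay buffer, equal DMSO in all wells | timing = 37 °C overnight plating, 90-min dark dye load, 20-min compound pretreatment | measured by = kinetic FluxOR thallium fluorescence, 10-s 1-Hz baseline, 110-s post-stimulus read | measure = fluorescence change relative to baseline, converted to B score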
# Hits are given with their value; – = inactive; · = no result shown.
SMILES,Kir21 block,hERG rescue,KCNQ1 block,KCNK9 block,KCNK3 block,KCNQ1 act
COc1ccccc1NC(=O)CN1CCC(C(=O)c2ccc(F)cc2)CC1,–,–,–,–,–,–
COc1cccc(C(=O)OCC(=O)N2CCC(Cc3ccccc3)CC2)c1OC,·,·,·,·,–,·
CC(C)c1ccc(NC(=O)C(=O)C2C(=O)Nc3ccccc32)cc1 (configuration not stated),–,–,–,–,–,–
Nc1cc(C(=O)c2cccs2)ccc1Cl,–,–,–,-6.8,–,–
O=C(O)c1ccccc1N/N=C/C1=C(N2CCOCC2)C(=C\c2ccccc2)/CC1,–,–,9,–,–,–
CC(C)n1c(/N=C/c2ccccc2O)nc2ccccc21,–,–,–,–,–,–
Cc1ccc(-c2cc3nc(C)cc(C)n3n2)cc1,–,–,–,–,–,–
NCC12CC3CC(C1)CC(c1ccc(Cl)cc1)(C3)C2,-10.2,–,–,-7.2,–,–
COc1ccc(C=C2C=C(C(C)(C)C)C(=O)C(C(C)(C)C)=C2)cc1OC,–,–,6,–,–,–
O=C(COC(=O)C1(c2cccc(F)c2)CCCC1)NCc1ccc2c(c1)OCO2,-4.21,–,–,–,–,–
C#Cc1ccc(CN2CCC(C(=O)Nc3ccc(Oc4ccccc4)nc3)CC2)cc1,–,–,6,–,–,–
C=CCn1c(NCc2c[nH]c3ccccc23)nc2ccccc21,-5.6,–,–,–,–,–
COc1ccc(NC(=O)c2cn(-c3ccccc3)nc2-c2ccncc2)cc1,–,25.5,–,–,–,–
O=S(=O)(Cc1cc(Oc2ccccc2)nc(-c2ccccc2)n1)c1ccccc1,–,–,–,–,–,–
COc1ccc(Cl)cc1C(=O)NNC(=S)NC(=O)c1cc(-c2ccccc2)nc2ccccc12,–,–,–,–,–,8
O=C(CSCc1c(F)cccc1Cl)NCCSCc1ccco1,–,–,–,–,–,–
COc1ccc(CN2CCC(CO)(CCOc3ccccc3)CC2)cc1C,–,–,–,–,–,–
O=C1c2ccccc2C(=O)N1OCCCN1C(=O)c2ccccc2S1(=O)=O,·,·,·,·,–,·
O=C(N/N=C/c1ccccn1)c1[nH]c2ccc([N+](=O)[O-])cc2c1-c1ccccc1,–,–,10,–,–,–
CCOc1ccc(CCNC(=O)c2cc(=O)[nH]c3ccc(S(=O)(=O)N(CC)CC)cc23)cc1OCC,–,–,–,–,–,–
CCOc1cccc(C(=O)Nc2cccc(-c3nnc(-c4ccc(C)cc4)o3)c2)c1,–,–,–,–,–,–
O=C(Cc1coc2cc3c(cc12)CCC3)NCC1(N2CCCCC2)CCCCC1,-4.66,–,–,–,–,–
CCCc1nn(C)c2c(=O)[nH]c(-c3cc(S(=O)(=O)Nc4ccc(NC(C)=O)cc4)ccc3OCC)nc12,–,–,–,–,–,–
Cc1cc(C)c(C(=O)O)c(CC(C)(C)C(=O)O)c1,–,–,–,–,–,–
CCN(CC)C(=O)Oc1ccc2c(c1)O/C(=C\c1ccco1)C2=O,–,–,–,–,–,–
SMILES,Kir21 block,hERG rescue,KCNQ1 block,KCNK9 block,KCNK3 block,KCNQ1 act
O=S(=O)(c1ccc(Cl)s1)N1CCCc2cccc(O)c21,–,–,–,–,–,–
COc1ccccc1CNCC(O)Cn1c2ccccc2c2ccccc21 (configuration not stated),-13,–,–,–,–,–
Cc1ccc(S(=O)(=O)N2CCC(=O)N(C(COC(=O)Nc3ccccc3)Cc3ccccc3)CC2)cc1 (configuration not stated),–,–,–,-6.67,–,–
C#CC1(NC(=O)NCCCC)CCCCC1,–,–,–,–,–,–
CN1CCN(C(c2cccc(Cl)c2)c2ccccc2Cl)CC1 (configuration not stated),-4.4,–,–,–,–,–
CCOC(=O)C(=O)Nc1nc(-c2ccccc2)c(-c2ccccc2)o1,–,–,–,–,–,–
COc1cc(OC)cc(C(=O)NC(C(=O)N2CCc3ccccc3C2)C(C)C)c1 (configuration not stated),–,–,–,–,–,–
OC(c1ccccc1)(c1ccccc1)c1nccc2ccccc12,·,·,·,·,-10.1,·
Oc1oc(-c2cccc3ccccc23)nc1/C=N/c1nccs1,–,18.8,–,–,–,12
CCCCNC(=O)c1onc(CCl)c1C(=O)OC,–,–,–,–,–,–
COCCCNC(=O)CCc1c(C)nc2c(c(C)nn2-c2ccc(C)cc2)c1C,–,–,–,–,–,–
CCn1cc(C2N3CC4(C)CN2CC(C)(C3)C4=O)c2ccccc21 (configuration not stated),–,–,–,–,–,–
COc1ccc(CC(=O)N(C)Cc2cccc(OC)c2OC)cc1S(=O)(=O)N1CCOCC1,–,–,–,–,–,–
COc1ccc(CCNC(=O)/C(C#N)=C/c2cccc(OCc3ccccc3)c2)cc1OC,-4.4,–,–,–,–,–
COc1ccc(C(=O)NCCc2nnc(SCc3nc4ccccc4c(=O)[nH]3)n2C)cc1,–,–,–,–,–,–
CCCCOC(=O)c1ccc(NC(=S)NC(=O)c2c(Br)c(C)nn2C)cc1,–,–,–,–,–,–
CCNc1ccc(C(=O)OCC(=O)Nc2cc(C)on2)cc1[N+](=O)[O-],·,·,·,·,–,·
O=C(NC(=S)N1CCc2ccccc21)C1CCC1,–,–,–,–,–,–
COc1ccc(OC)c(/C=C/C(=O)N2CCN(S(=O)(=O)c3cc(C)ccc3C)CC2)c1,·,·,·,·,–,·
CC1=CC(C)(C)N2C(=O)C3(C(C#N)=C(N)OC4=C3C(=O)CCC4)c3c(C)c(C)cc1c32 (configuration not stated),–,–,–,–,–,–
O=C(CN1C(=O)COc2ccccc21)N1CCOCC1,–,–,–,–,–,–
Cc1onc(-c2c(F)cccc2Cl)c1C(O)c1ccc(F)cc1 (configuration not stated),-4.4,–,–,–,–,–
NC(N)=N/N=C/c1ccc(OS(=O)(=O)c2ccccc2)cc1,-10,–,–,–,–,–
COc1cc(OC)c(OC)cc1/C=N/NC(=O)CCc1c(C)n[nH]c1C,–,–,–,–,–,–
O=C(NCC(c1cccs1)N1CCOCC1)C1CCN(S(=O)(=O)c2cccc(C(F)(F)F)c2)CC1 (configuration not stated),–,–,–,–,–,9
O=C(NC(=S)Nc1ccccc1N1CCOCC1)c1ccc(-c2ccccc2F)o1,–,–,–,–,–,13
COc1cccc(CNS(=O)(=O)c2ccc3c(c2)oc(=O)n3C)c1,–,–,–,–,–,–
CN(C(=S)Nc1ccc(SC(F)F)cc1)C(c1ccccc1)c1ccccc1,–,–,10,–,–,–
Cn1nc(-c2ccc(N3CCOCC3)c(NS(=O)(=O)c3ccc(Cl)cc3)c2)c2ccccc2c1=O,·,·,·,·,-10,·
